From PubChem BioAssay
Most compounds without a hit are left out; they make up all but 2.3% or so of the library.
ADAM17 inh = inhibits human ADAM17; P78536; inhibition, % at 6.95 µM; recombinant ADAM17, EDANS/DABCYL FRET peptide cleavage; hit rate 0.83% among 370,000;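 active = inhibition above the mean of compounds lying between control limits plus 3 SD, set per campaign, cut at about 8.5% in these data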;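 also: 0% = DMSO-only wells as the low control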
Tb MetRS inh = Trypanosoma brucei MetRS inhibition. inhibition, % at 11.9 µM. purified T. brucei MetRS, ATP depletion, Kinase-Glo luminescence. hit rate 0.4% among 360,000;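 active = inhibition above a per-plate cutoff of the control wells' mean inhibition plus 3 SD, cut at about 5.5% in these data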;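 also: 0% = DMSO wells median and 100% = median of wells with control inhibitor compound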
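assay system = parasite MetRS enzyme | timing = 15 min preincubation, 2 h reaction, all 25 °C | evaluation = percent inhibition relative to median high and low control wells | medium = HEPES buffer containing pyrophosphatase, BSA, spermine, DTT | compound = single dose, 11.9 µM final nominal, 0.9% final DMSO | detection = Kinase-Glo luminescence, ATP depletion format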
PLCb3 inh = blocks human PLC-beta3 enzyme activity. Purified PLC-beta3, fluorogenic substrate, fluorescence. hit rate 0.18% among 370,000. inhibition, % at 12.2 µM;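 also: 0% = median of compound wells on plate and 100% = full blocker control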
ADAM10 inh = inhibitors of human ADAM10. O14672. recombinant ADAM10, EDANS/DABCYL FRET peptide cleavage, 3 h. inhibition, % at 7 µM. hit rate 0.62% among 370,000. AID 720582;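 active = inhibition above a per-campaign cutoff equal to the mean of compounds falling between control-based bounds plus 3 SD, cut at about 20% in these data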;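 also: 0% = DMSO wells while the 100% control is not disclosed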
PLC-gamma1 inh = inhibitors of human phospholipase C gamma1; inhibition, % at 12.2 µM; hit rate 0.84% among 370,000; purified PLC-gamma1, fluorogenic substrate, fluorescence; AID 720700; in the data active = inhibition above about 9.5%
PLCg1 ctr = inhibits human PLC-gamma1 in PLC-beta3 counter-screen; purified PLC-gamma1, fluorogenic substrate, fluorescence; inhibition, % at 12.3 µM; hit rate 3.1% among 3,300; shares compounds with PLC-gamma1 inh; in the data active = inhibition above about 9.5%
PLCb3 confirm = human PLC-beta3 inhibition, confirmation | inhibition, % at 12.3 µM | hit rate 1% among 3,300 | purified PLC-beta3, fluorogenic substrate fluorescence | shares compounds with PLC-gamma1 inh
Starred values were filed as active, the others as inactive. Rule as the data show it, unless noted: active = inhibition above about 11%; inactive = the rest.

How did CCCCCNC(=O)c1ccc2c(=O)n(CCCN3CCCC3=O)c(=S)[nH]c2c1 do in these assays?
ADAM17 inh: -1; Tb MetRS inh: -1; PLCb3 inh: -2; ADAM10 inh: 0; PLC-gamma1 inh: 0

What do the screens show for `Cc1ccc(-c2nc3c(c(SCC(=O)N4CCOCC4)n2)COC(C)(C)C3)cc1`?
ADAM17 inh: -1; Tb MetRS inh: 0; PLCb3 inh: -3; ADAM10 inh: 0; PLC-gamma1 inh: 1

How did O=C(NC1CCCCC1)C(c1ccc2ncccc2c1)N(Cc1ccc2c(c1)OCO2)C(=O)c1cccs1 (stereo unspecified) do in these assays?
ADAM17 inh: 2; Tb MetRS inh: 0; PLCb3 inh: 0; ADAM10 inh: 4; PLC-gamma1 inh: 9.6*; PLCg1 ctr: -6; PLCb3 confirm: -2

Results for C=CCNC(=O)N1CCCC(C(=O)c2cccc(OC(C)C)c2)C1 (stereo unspecified) ?
ADAM17 inh: 6; Tb MetRS inh: 0; PLCb3 inh: 1; ADAM10 inh: 1; PLC-gamma1 inh: 11*; PLCg1 ctr: 3; PLCb3 confirm: 1

Results for CCCCOC(=O)c1ccc(N/C(=N\S(=O)(=O)c2ccccc2)c2ccccc2)cc1 ?
ADAM17 inh: 1; Tb MetRS inh: -1; PLCb3 inh: 1; ADAM10 inh: 18; PLC-gamma1 inh: 3

What do the screens show for `CS(=O)(=O)Nc1cccc2[nH]ncc12`?
ADAM17 inh: -2; Tb MetRS inh: 1; PLCb3 inh: -3; ADAM10 inh: -11; PLC-gamma1 inh: -1

What do the screens show for `Cc1cccc(OCC(O)Cn2c(=N)n(Cc3ccccc3)c3ccccc32)c1` (stereo unspecified)?
ADAM17 inh: -18; Tb MetRS inh: -1; PLCb3 inh: 1; ADAM10 inh: 9; PLC-gamma1 inh: 12*; PLCg1 ctr: 0; PLCb3 confirm: -6

Results for COc1ccc(N2CCN(CCNC(=O)c3ccc(NC(=O)C4CCCO4)cc3)CC2)cc1 (stereo unspecified) ?
ADAM17 inh: 0; Tb MetRS inh: 0; PLCb3 inh: 5; ADAM10 inh: -5; PLC-gamma1 inh: 11*; PLCg1 ctr: 4; PLCb3 confirm: 2

How did CCC(C)NC(=O)CNC(=S)N(Cc1ccccc1)Cc1cccnc1 (stereo unspecified) do in these assays?
ADAM17 inh: 1; Tb MetRS inh: -1; PLCb3 inh: 4; ADAM10 inh: 7; PLC-gamma1 inh: 9.7*; PLCg1 ctr: 1; PLCb3 confirm: 2

What do the screens show for `COCCN(C(=O)c1ccc2c(c1)S(=O)(=O)N=C1CCCCCN12)c1c(N)n(CC(C)C)c(=O)[nH]c1=O`?
ADAM17 inh: -1; Tb MetRS inh: 0; PLCb3 inh: -5; ADAM10 inh: -15; PLC-gamma1 inh: 2

What do the screens show for `Cc1ccccc1NC(=O)c1cccc(C(=O)Nc2ccccc2C)c1`?
ADAM17 inh: 4; Tb MetRS inh: -1; PLCb3 inh: 3; ADAM10 inh: -1; PLC-gamma1 inh: 12*; PLCg1 ctr: -1; PLCb3 confirm: 2

Results for COc1cccc(SCc2noc(C(=O)NCCN(C)C)c2C(=O)NCCN(C)C)c1 ?
ADAM17 inh: -3; Tb MetRS inh: 0; PLCb3 inh: 8; ADAM10 inh: 2; PLC-gamma1 inh: 9.7*; PLCg1 ctr: -4; PLCb3 confirm: -2

What do the screens show for `CC(=O)c1ccc(NC(=O)C(C)Sc2nnc(-c3ccncc3)n2C2CC2)cc1` (stereo unspecified)?
ADAM17 inh: -1; Tb MetRS inh: 0; PLCb3 inh: -3; ADAM10 inh: -9; PLC-gamma1 inh: -2

Results for COc1ccc(-c2cc(-c3nnc(SCC(=O)Nc4cccc(Cl)c4C)n3N)[nH]n2)cc1 ?
ADAM17 inh: 2; PLCb3 inh: 0; ADAM10 inh: -8; PLC-gamma1 inh: 6

How did O=C1c2cccnc2Oc2ccc(Cl)cc2N1Cc1ccc(F)cc1 do in these assays?
ADAM17 inh: 1; Tb MetRS inh: 0; PLCb3 inh: 1; ADAM10 inh: 7; PLC-gamma1 inh: 0

Results for O=C(NCCCN1CCCCC1)C1CCC(CNS(=O)(=O)c2cccc3nsnc23)CC1 (stereo unspecified) ?
ADAM17 inh: 0; Tb MetRS inh: 0; PLCb3 inh: -1; ADAM10 inh: 1; PLC-gamma1 inh: 10*; PLCg1 ctr: -3; PLCb3 confirm: -2

Results for Cn1cc(CN2CCC(C(=O)NC(c3ccc(-c4ccccc4)cc3)c3cnccn3)CC2)c2ccccc21 (stereo unspecified) ?
ADAM17 inh: 7; Tb MetRS inh: 0; PLCb3 inh: 7; ADAM10 inh: 1; PLC-gamma1 inh: 12*; PLCg1 ctr: -1; PLCb3 confirm: -1

Results for CSCCC(C)N1CCC(Oc2ccc(C(=O)NCc3ccccn3)cc2)CC1 (stereo unspecified) ?
ADAM17 inh: -4; Tb MetRS inh: 0; PLCb3 inh: -1; ADAM10 inh: -5; PLC-gamma1 inh: -2

Results for CC1CCc2cc(F)ccc2N1C(=O)CSc1nnc2c3cc(F)ccc3n(C)c2n1 (stereo unspecified) ?
ADAM17 inh: 0; Tb MetRS inh: 0; PLCb3 inh: 4; ADAM10 inh: 9; PLC-gamma1 inh: 5

Results for CCOC(=O)c1c2c(n(Cc3ccccc3)c1C)C(=O)C(=O)c1ccccc1-2 ?
ADAM17 inh: 0; Tb MetRS inh: 2; PLCb3 inh: 4; ADAM10 inh: 8; PLC-gamma1 inh: 17*; PLCg1 ctr: 36*; PLCb3 confirm: 11*

What do the screens show for `O=C(NC(C(=O)c1ccccc1)n1cnccc1=O)c1ccccc1` (stereo unspecified)?
ADAM17 inh: 1; Tb MetRS inh: -1; PLCb3 inh: 3; ADAM10 inh: 2; PLC-gamma1 inh: 11*; PLCg1 ctr: -2; PLCb3 confirm: 3

Results for C#CCN(C)CC/C=C1\c2ccccc2CSc2ccccc21 ?
ADAM17 inh: 6; Tb MetRS inh: -1; PLCb3 inh: 10; ADAM10 inh: 18; PLC-gamma1 inh: 10*; PLCg1 ctr: -1; PLCb3 confirm: 0

Results for CCC(CC)C(C(=O)NCc1ccccc1)N1CCN(CCN2CCOCC2)CC1 (stereo unspecified) ?
ADAM17 inh: 3; Tb MetRS inh: -1; PLCb3 inh: -1; ADAM10 inh: -12; PLC-gamma1 inh: 1

Results for CN1CC(c2ccccn2)C2(SC(=S)N(Cc3ccccc3)C2=O)C12C(=O)Nc1ccccc12 (stereo unspecified) ?
ADAM17 inh: -8; Tb MetRS inh: 0; PLCb3 inh: 0; ADAM10 inh: -2; PLC-gamma1 inh: -1

Results for CCO[C@@H]1OC(C(=O)O)=C[C@H](c2cn(C(C)=O)c3ccccc23)[C@H]1CCCO ?
ADAM17 inh: -4; Tb MetRS inh: -1; PLCb3 inh: 2; ADAM10 inh: 1; PLC-gamma1 inh: 1

What do the screens show for `COc1ccccc1CCn1cnc(-c2ccccc2F)c1CC(C)C`?
ADAM17 inh: 6; PLCb3 inh: 5; ADAM10 inh: 10; PLC-gamma1 inh: 11*; PLCg1 ctr: -7; PLCb3 confirm: -5
